Compound activity (PubChem)
TRPC4 inh: blocks the mouse TRPC4 cation channel; Q9QUQ5; HEK293 TRPC4beta/mu-opioid, DAMGO-evoked Fluo4 calcium flux; hits give low values; B-score at 10 µM; 300,000 compounds, 0.39% hits;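 active = B-score over 3 SD under the library average, no early fluorescence shift, positive overall ratio signal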
Target sequence (Q9QUQ5 whole entry, looked up): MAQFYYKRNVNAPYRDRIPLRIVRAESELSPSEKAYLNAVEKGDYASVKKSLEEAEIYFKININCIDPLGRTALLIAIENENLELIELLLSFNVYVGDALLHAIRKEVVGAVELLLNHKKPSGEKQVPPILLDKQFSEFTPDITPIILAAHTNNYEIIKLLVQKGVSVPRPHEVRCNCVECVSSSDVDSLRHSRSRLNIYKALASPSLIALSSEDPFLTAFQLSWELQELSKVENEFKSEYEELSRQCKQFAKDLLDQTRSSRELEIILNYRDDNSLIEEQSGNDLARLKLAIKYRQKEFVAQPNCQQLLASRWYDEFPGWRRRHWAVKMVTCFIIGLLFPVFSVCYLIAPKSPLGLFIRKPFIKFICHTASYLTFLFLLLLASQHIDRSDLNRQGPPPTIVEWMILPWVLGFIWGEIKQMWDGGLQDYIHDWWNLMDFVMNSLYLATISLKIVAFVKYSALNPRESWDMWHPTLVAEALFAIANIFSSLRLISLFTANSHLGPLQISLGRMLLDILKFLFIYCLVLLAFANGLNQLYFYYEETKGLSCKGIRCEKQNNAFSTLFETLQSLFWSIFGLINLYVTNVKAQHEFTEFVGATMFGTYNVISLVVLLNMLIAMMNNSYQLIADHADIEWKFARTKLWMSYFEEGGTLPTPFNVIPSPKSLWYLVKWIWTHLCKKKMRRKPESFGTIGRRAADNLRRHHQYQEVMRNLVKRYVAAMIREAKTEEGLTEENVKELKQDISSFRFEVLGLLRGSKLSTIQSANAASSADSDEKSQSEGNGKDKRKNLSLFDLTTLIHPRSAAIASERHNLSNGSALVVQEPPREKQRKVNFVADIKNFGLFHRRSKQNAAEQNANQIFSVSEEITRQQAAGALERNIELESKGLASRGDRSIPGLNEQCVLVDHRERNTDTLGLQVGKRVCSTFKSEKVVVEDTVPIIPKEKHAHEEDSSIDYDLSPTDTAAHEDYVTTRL
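Assay system: HEK293 cells with stable TRPC4beta plus mu-opioid receptor expression. Dosing: single dose. Measured by: Fluo4 Ca2+ flux fluorescence. Also added: DAMGO in two steps, submaximal then maximal. Read-out: B score from integrated Fluo4 fluorescence ratio.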
TRPC6 act: activators of mouse TRPC6 channel; Q61143; 310,000 compounds, 0.13% hits; B-score at 10 µM; HEK293-TRPC6 membrane potential dye fluorescence; hits give high values; AID 2550;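 active = B-score of the integrated fluorescence ratio above library mean plus 3 SD, and starting fluorescence ratio within library mean plus 5 SD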;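 note: higher score means more depolarization so channel activation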
TRPC4 act: TRPC4 (mouse) channel activation; B-score at 10 µM; HEK293 TRPC4beta/mu-opioid, Fluo4 calcium fluorescence; hits give high values; 310,000 compounds, 0.49% hits; Q9QUQ5;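 active = B-score above 5 SD of library B-scores, and initial fluorescence ratio not above library mean plus 5 SD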;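 note: positive B-score marks a calcium rise read as TRPC4 activation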
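System – HEK293 cells stably co-expressing mouse TRPC4beta and mu-opioid receptor · Signal – Fluo4 calcium-sensitive dye fluorescence, kinetic, 1 Hz baseline · Benchmarks – buffer (low) and maximal DAMGO (high) · Read-out – B score of integrated fluorescence ratio per well · Incubation – dye loading 45 min room temperature, 110 s kinetic read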
TRPC4 PAM: allosterically enhances the mouse TRPC4 cation channel. Q9QUQ5. HEK293 TRPC4beta/mu-opioid, DAMGO EC20, Fluo-4 Ca2+ flux; hits give high values. B-score at 10 µM. 310,000 compounds, 0.42% hits;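 active = B-score of calcium response area above 5 SD of library B-scores, with initial fluorescence ratio within 5 SD of library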;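 note: B-score of integrated fluorescence ratio over time as area under calcium response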
TRPC6 inh: mouse TRPC6 channel inhibition; Q61143; HEK293-TRPC6, membrane potential dye, ACh-evoked depolarization; hits give low values; B-score at 10 µM; 310,000 compounds, 1.1% hits; AID 2553;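 active = B-score under library mean minus 3 SD, initial fluorescence not abnormally high, positive integrated signal ratio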;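 note: B-score derived from integrated fluorescence ratio over the kinetic read; more negative B-score means stronger inhibition of depolarization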
* = called active by the depositor; i = inactive. In the library only some 2.3% were active in any assay of this set; here they are far more common.

SMILES	TRPC4 inh	TRPC6 act	TRPC4 act	TRPC4 PAM	TRPC6 inh
CC1CCCCN1C(=O)CNCC1CCCO1 (stereo not given)	i	i	i	i	i
N#Cc1cccc(Nc2c3c(nc4ccccc24)CCC3)c1	i	i	i	i	i
Cc1ccc(C(=O)NNC(=S)NC(=O)c2ccco2)cc1	i	i	133*	i	i
C=CCn1c(SCC(=O)OC)nc2sc3c(c2c1=O)CCN(C)C3	i	i	i	i	-5.7*
COc1ccc(C(=O)OCCc2sc[n+](CC(=O)c3ccccc3)c2C)cc1	i	i	i	i	-5.3*
N#CCCn1cc(C(=O)Nc2ccccn2)c(-c2ccccc2)n1	i	i	i	i	i
O=C(ONC1=NCCCCC1)c1cccc([N+](=O)[O-])c1	i	i	i	i	i
O=C(NC1CC1)C1=C[C@H](c2csc3ccccc23)C[C@H](OCc2ccc(CO)cc2)O1	i	i	113*	i	i
CCc1ccc(OC(C)C(=O)Nc2ccc(S(=O)(=O)Nc3nccs3)cc2)cc1 (stereo not given)	i	i	i	12*	i
O=C(Nc1ccncc1)Nc1ccc(Cl)cc1	i	i	i	i	i
Cc1cc(NC(=O)CSCC(=O)OC(C)C(=O)N(C)Cc2ccccc2)no1 (stereo not given)	i	i	i	i	i
CCCc1nnc(NC(=O)CCC(=O)N2CCN(c3ccccc3)CC2)s1	i	i	i	i	i
COc1ccc(CCN2CC(C(=O)N(C)CCc3cn[nH]c3)CCC2=O)cc1 (stereo not given)	i	i	i	i	i
Cc1cc([N+](=O)[O-])ccc1NC(=O)CCC(=O)N1CCCC1	i	i	i	i	i
CC(C)(CO)NC(=O)c1ccc2c(c1)C(=O)c1ccccc1-2	i	i	i	11*	i
CN1CCc2c(sc(NC(=O)c3ccc(S(=O)(=O)N4CCc5ccccc54)cc3)c2C(N)=O)C1	i	i	i	i	i
Cc1cc(C(=O)Nc2c(F)c(F)c(F)c(F)c2F)n(-c2ccccc2)n1	i	i	i	i	i
O=C(CCC1CCN(C(=O)c2ccccc2Cl)CC1)NCc1ccc(F)cc1	i	i	i	i	i
COc1ccc(N(C(=O)c2snc(C(N)=O)c2N)C(C(=O)NCc2ccc(F)cc2)c2ccc(C)o2)c(OC)c1 (stereo not given)	i	i	i	i	i
O=c1c2ccccc2nc(COc2ccccc2)n1/N=C/c1cc([N+](=O)[O-])ccc1O	i	i	i	27*	i
CCCCCn1c(=O)[nH]c2cc(C(=O)NCCN(CC)CC)ccc2c1=O	i	i	i	14*	i
COc1ccc(O)c(C(=O)c2cnc3c(c2)c(=O)[nH]c(=O)n3C)c1	-6*	i	i	i	i
Cc1ccccc1CNC(=O)C(=O)NCCC1CCCCN1S(=O)(=O)c1ccccc1 (stereo not given)	i	i	i	i	i
O=C(O)Cc1cn(-c2ccccc2)nc1-c1ccccc1	i	i	i	i	i
COc1ccccc1N1CCN(C(c2cccs2)C(C)NC(=O)c2ccco2)CC1 (stereo not given)	i	i	103*	i	i
SMILES	TRPC4 inh	TRPC6 act	TRPC4 act	TRPC4 PAM	TRPC6 inh
CC1(C)Cc2nc3oc4c(=O)n(CC(=O)Nc5ccccc5)cnc4c3cc2CO1	-6*	i	i	i	i
COc1ccccc1-n1cc(CN2CCCC(CO)(Cc3cccc(Cl)c3)C2)cn1 (stereo not given)	-5*	i	i	i	i
CCCCNC(=O)/C(C#N)=C/c1ccc(F)cc1F	i	i	i	27*	i
Cc1ccc(SCCCCN2CCNCC2)cc1	i	i	i	13*	i
CCOC(=O)c1c(NC(=O)COC(=O)Cc2c[nH]c3ccccc23)sc(C(=O)N(C)C)c1C	i	i	175*	53*	i
CC(=O)[C@@H]1[C@@H]2C(=O)N(c3ccc(F)c(Cl)c3)C(=O)[C@@H]2C2c3ccccc3C=CN21 (stereo not given in full)	-7*	i	i	i	i
COc1ccc(C=O)cc1OC(=O)N1CCOCC1	i	i	i	i	i
Cc1cc(N2CCCCC2)nc(NCc2ccccc2)n1	i	i	47*	12*	i
C=CCc1cc(Cl)ccc1OCCCNC(C)C	i	i	i	i	i
COc1ccc(/C=N/Nc2nc(C(=O)O)cs2)cc1	i	i	i	i	i
Cc1ccccc1N(CC(=O)N/N=C/c1ccc(F)cc1)C(=O)c1ccccc1	i	i	91*	i	i
O=C(C1CCN(S(=O)(=O)c2cccnc2)CC1)N1CCN(c2ccc(Cl)cc2)CC1	-6*	i	63*	i	i
CCOC(=O)c1c(-c2ccc(C)cc2)csc1NC(=O)C1CC=CCC1C(=O)O (stereo not given)	i	i	i	i	i
CC1CCCN(C2=C(NS(=O)(=O)c3ccc(Br)cc3)C(=O)c3ccccc3C2=O)C1 (stereo not given)	i	i	i	16*	i
O=C1C2C3C=CC(CC3)C2C(=O)N1c1ccccc1F (stereo not given)	i	i	i	i	i
CC(=O)c1ccc(S(=O)(=O)NCc2ccc(C(=O)NCC(c3ccccc3)N(C)C)cc2)cc1 (stereo not given)	i	i	177*	i	i
O=C(COc1ccccc1)NC1CCCN(Cc2ccccc2F)C1 (stereo not given)	i	i	i	i	i
CCCOc1cc(C)c(S(=O)(=O)n2ccc(C)n2)cc1C	i	i	i	13*	i
COc1ccc(C2=NOC(C)(c3nnc(Cc4ccccc4)o3)C2)cc1 (stereo not given)	i	i	i	i	i
N#C/C(=C\c1ccc[nH]1)C(=O)N1CCCCC1	i	i	i	i	i
CN(C)c1ccc(NC(=O)C2C3C=CC(C3)C2C(=O)O)cc1 (stereo not given)	i	i	i	21*	i
COC(=O)c1cccn(CC(=O)c2ccc(Cl)cc2)c1=O	i	i	i	i	i
Oc1cccc(-c2nc3ccccc3s2)c1	i	i	i	i	i
Cc1cccn2c(CNCCc3ccco3)c(C(=O)N3CCOCC3)nc12	i	i	i	i	i
Cc1cc(OCc2cc(C(=O)NCCN3CCCCC3CO)no2)cc(C)c1Cl (stereo not given)	-7*	i	i	i	i
CCn1cnc2cc(NCc3ccc(C)cc3)ccc21	i	i	i	i	i
